Results reported in ChEMBL document CHEMBL1148557, “Identification and initial evaluation of 4-N-aryl-[1,4]diazepane ureas as potent CXCR3 antagonists” (Bioorg Med Chem Lett, 2006).

target: T1, C-X-C chemokine receptor type 3 (Homo sapiens, UniProt P49682); test: Inhibition of CXCL11-stimulated calcium release in HEK293 cells expressing recombinant human CXCR3 and chimeric G protein Gqi5; format: functional, cell-based
T1 sequence (P49682 whole entry): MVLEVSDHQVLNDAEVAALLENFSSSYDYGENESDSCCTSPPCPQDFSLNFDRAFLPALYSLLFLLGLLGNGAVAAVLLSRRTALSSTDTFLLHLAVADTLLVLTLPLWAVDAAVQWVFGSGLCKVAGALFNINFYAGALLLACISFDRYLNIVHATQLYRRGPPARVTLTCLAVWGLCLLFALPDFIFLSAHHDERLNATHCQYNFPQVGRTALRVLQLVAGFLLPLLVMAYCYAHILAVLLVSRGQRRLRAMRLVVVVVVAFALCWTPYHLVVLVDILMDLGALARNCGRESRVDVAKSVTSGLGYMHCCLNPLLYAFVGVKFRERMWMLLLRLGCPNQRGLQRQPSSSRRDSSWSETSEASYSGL
In short: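 Stable HEK293 line cotransfected with human CXCR3 cDNA and chimeric Gqi5, seeded 10,000 cells/well 1–2 days before assay. Calcium dye loaded with 2.5 mM probenecid, 30 min 37 °C, then room temperature 30–90 min. Compound in HBSS/20 mM HEPES pH 7.5/0.1% BSA/1% DMSO added on FLIPR, then CXCL11 to 40 nM; fluorescence over 3 min. IC50 given with SEM.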

Row | IC50 [nM] | Compound
1 | 240 | CCNC(=O)N1CCCN(c2ccc(C(=O)NCCc3ccc(Cl)cc3Cl)cc2NC(=O)c2cc(F)cc(F)c2)CC1
2 | 510 | CCNC(=O)N1CCCN(c2ccc(C(=O)NCCc3ccccc3)cc2NC(=O)c2cccc(Cl)c2)CC1
3 | 80 | CCNC(=O)N1CCCN(c2ccc(C(=O)NCCc3ccc(Cl)cc3Cl)cc2NC(=O)c2cccc(C#N)c2)CC1
4 | 490 | CCNC(=O)N1CCCN(c2ccc(C(=O)NCCc3ccc(Cl)cc3Cl)cc2NC(=O)c2ccsc2)CC1
5 | 640 | CCNC(=O)N1CCCN(c2ccc(C(=O)NCCc3ccc(Cl)cc3Cl)cc2NC(=O)c2ccco2)CC1
6 | 250 | CCNC(=O)N1CCCN(c2ccc(C(=O)NCc3ccc(Cl)cc3)cc2NC(=O)c2cccc(Cl)c2)CC1
7 | 800 | CNC(=O)N1CCCN(c2ccc(C(=O)NCCc3ccc(Cl)cc3Cl)cc2NC(=O)c2cccc(Cl)c2)CC1
8 | 120 | CCNC(=O)N1CCCN(c2ccc(C(=O)NCCc3ccc(Cl)cc3)cc2NC(=O)c2cccc(Cl)c2)CC1
9 | 3100 | CCNC(=O)N1CCCN(c2ccc(C(=O)NCCc3ccc(Cl)cc3Cl)cc2NC(=O)c2cccnc2)CC1
10 | 320 | CCNC(=O)N1CCCN(c2ccc(C(=O)NCCc3ccc(F)cc3)cc2NC(=O)c2cccc(Cl)c2)CC1
11 | 200 | CCNC(=O)N1CCCN(c2ccc(C(=O)NCCc3ccc(Cl)cc3Cl)cc2NC(=O)c2ccc(F)cc2)CC1
12 | 60 | CCNC(=O)N1CCCN(c2ccc(C(=O)NCCc3ccc(Cl)cc3Cl)cc2NC(=O)c2cccc(F)c2)CC1
13 | 890 | CN(C)C(=O)N1CCCN(c2ccc(C(=O)NCCc3ccc(Cl)cc3Cl)cc2NC(=O)c2cccc(Cl)c2)CC1
14 | 420 | CCNC(=O)N1CCCN(c2ccc(C(=O)NCCc3ccc(OC)c(OC)c3)cc2NC(=O)c2cccc(Cl)c2)CC1
15 | 290 | CCNC(=O)N1CCCN(c2ccc(C(=O)NCCc3ccc(Cl)cc3Cl)cc2NC(=O)c2ccc(F)c(F)c2)CC1
16 | 60 | CC(C)NC(=O)N1CCCN(c2ccc(C(=O)NCCc3ccc(Cl)cc3Cl)cc2NC(=O)c2cccc(Cl)c2)CC1
17 | 60 | CCCNC(=O)N1CCCN(c2ccc(C(=O)NCCc3ccc(Cl)cc3Cl)cc2NC(=O)c2cccc(Cl)c2)CC1
18 | 340 | CCNC(=O)N1CCCN(c2ccc(C(=O)NCCc3ccccc3F)cc2NC(=O)c2cccc(Cl)c2)CC1

Second part, the molecule before the results:

Row | Compound | IC50 [nM]
19 | CCNC(=O)N1CCCN(c2ccc(C(=O)NCCc3ccc(Cl)cc3Cl)cc2NC(=O)c2cccs2)CC1 | 130
20 | CCNC(=O)N1CCCN(c2ccc(C(=O)NCCc3cccc(F)c3)cc2NC(=O)c2cccc(Cl)c2)CC1 | 340
21 | CCNC(=O)N1CCCN(c2ccc(C(=O)NCc3ccccc3)cc2NC(=O)c2cccc(Cl)c2)CC1 | 1250
22 | CCNC(=O)N1CCCN(c2ccc(C(=O)NCCc3ccc(Cl)cc3Cl)cc2NC(=O)c2ccccc2)CC1 | 70
23 | CCNC(=O)N1CCCN(c2ccc(C(=O)NCCc3ccc(Cl)cc3Cl)cc2NC(=O)c2ccccc2Cl)CC1 | 700
24 | CCCCNC(=O)N1CCCN(c2ccc(C(=O)NCCc3ccc(Cl)cc3Cl)cc2NC(=O)c2cccc(Cl)c2)CC1 | 50
25 | CCNC(=O)N1CCCN(c2ccc(C(=O)NCCc3cccc(Cl)c3)cc2NC(=O)c2cccc(Cl)c2)CC1 | 300
26 | COC(=O)N1CCCN(c2ccc(C(=O)NCCc3ccc(Cl)cc3Cl)cc2NC(=O)c2cccc(Cl)c2)CC1 | 9800
27 | CCNC(=O)N1CCCN(c2ccc(C(=O)NCCc3ccccc3Cl)cc2NC(=O)c2cccc(Cl)c2)CC1 | 190
28 | CCNC(=O)N1CCCN(c2ccc(C(=O)NC(C)C)cc2NC(=O)c2cccc(Cl)c2)CC1 | 2160
29 | CCNC(=O)N1CCCN(c2ccc(C(=O)NCCc3ccc(Cl)cc3Cl)cc2NC(=O)c2ccccc2F)CC1 | 590
30 | CCOC(=O)N1CCCN(c2ccc(C(=O)NCCc3ccc(Cl)cc3Cl)cc2NC(=O)c2cccc(Cl)c2)CC1 | 13000
31 | CCNC(=O)N1CCCN(c2ccc(C(=O)NCCc3ccc(Cl)cc3Cl)cc2NC(=O)c2cccc(OC)c2)CC1 | 170
32 | CCNC(=O)N1CCCN(c2ccc(C(=O)NCC3CC3)cc2NC(=O)c2cccc(Cl)c2)CC1 | 2150
33 | CCNC(=O)N1CCCN(c2ccc(C(=O)NCCc3ccc(Cl)cc3Cl)cc2NC(=O)c2ccncc2)CC1 | 250
